The term inhibition in vivo denotes the percentage by which the read-out fell short of the control.

The source made the active and inactive calls. The calls are words filed in the database; no cut-off is given here.

From ChEMBL document CHEMBL1122557, “Antiallergic agents. 3. N-(1H-tetrazol-5-yl)-2-pyridinecarboxamides” (1984) come the findings set out here.

Assay [1] concerns Rattus norvegicus. The experiment in a line: Inhibition of passive cutaneous anaphylaxis following 10 mg/kg p.o. administration. Type of assay: functional. Particulars: route oral. Put shortly:
(§1)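 Rat passive cutaneous anaphylaxis model, with test agents given by the oral route.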

The subject of assay [2] is Rattus norvegicus. The experiment in a line: Inhibition of passive cutaneous anaphylaxis following 3 mg/kg p.o. administration. Type of assay: functional. Particulars: route oral. An outline of the steps: as §1
The subject of assay [3] is Rattus norvegicus. The experiment in a line: Inhibition of passive cutaneous anaphylaxis following 10 mg/kg p.o. administration; Inactive. The note with it: at 10 mg/kg. Further details: dose 10 mg/kg. Type of assay: functional, organism-based. An outline of the steps: as §1
The subject of assay [4] is Rattus norvegicus. The experiment in a line: Inhibition of passive cutaneous anaphylaxis following 30 mg/kg p.o. administration. Type of assay: functional. Particulars: route oral. An outline of the steps: as §1
In assay [5] the test system is Rattus norvegicus. The assay is described as follows: Inhibition of passive cutaneous anaphylaxis following 1 mg/kg p.o. administration. Type of assay: functional. Particulars: route oral. Put shortly: as §1
The subject of assay [6] is Rattus norvegicus. The assay is described as follows: Inhibition of passive cutaneous anaphylaxis following 3 mg/kg p.o. (5 min pretreatment) administration. Type of assay: functional. Particulars: route oral. An outline of the steps:
as §1

In the assay with Rattus norvegicus [1], `COc1cccc(C(=O)Nc2nn[nH]n2)n1` displayed an inhibition in vivo at 10 mg/kg of 58%. Besides, in the assay with Rattus norvegicus [2], at 3 mg/kg the inhibition in vivo was 36%.
In the case of `O=C(O)c1cccc(/C=C/c2ccccc2)n1`, the inhibition result with Rattus norvegicus [3] is “inactive”.
Regarding `CCCCc1ccnc(C(=O)Nc2nn[nH]n2)c1`, 10 mg/kg produced 54% inhibition in vivo with Rattus norvegicus [1]. In addition, testing at 3 mg/kg in the assay with Rattus norvegicus [2] gave an inhibition in vivo of 33%.
Turning to `COc1cc(C)nc(C(=O)Nc2nn[nH]n2)c1`, at 10 mg/kg the inhibition in vivo with Rattus norvegicus [1] was 20%.
`O=C(Nc1nn[nH]n1)c1cccnc1` yielded an inhibition in vivo at 10 mg/kg in the assay with Rattus norvegicus [1] of 3%. In the assay with Rattus norvegicus [2], this compound yielded an inhibition in vivo at 3 mg/kg of 4%. Moreover, in the assay with Rattus norvegicus [4], the inhibition in vivo at 30 mg/kg is 18%.
As to `Cc1ccnc(C(=O)Nc2nn[nH]n2)c1`, in the assay with Rattus norvegicus [5], the inhibition in vivo at 1 mg/kg came to 28%. In addition, the inhibition in vivo at 3 mg/kg is 42% in the assay on Rattus norvegicus [2] and 51% with Rattus norvegicus [6].
As to `O=C(Nc1nn[nH]n1)c1cccc(/C=C/c2ccccc2)n1`, the inhibition in vivo at 1 mg/kg in the assay on Rattus norvegicus [5] was 53%. Moreover, the inhibition in vivo at 3 mg/kg was 73% in the assay with Rattus norvegicus [2] and 75% in the assay on Rattus norvegicus [6].
Turning to `Cc1cc(C)nc(C(=O)Nc2nn[nH]n2)c1`, the inhibition in vivo at 3 mg/kg is 44% in the assay on Rattus norvegicus [2] and 37% in the assay with Rattus norvegicus [6].
With `Cc1ccc(C)c(C(=O)Nc2nn[nH]n2)n1`, the inhibition in vivo at 1 mg/kg with Rattus norvegicus [5] was 37%. For the same compound, the inhibition in vivo at 3 mg/kg came out at 65% with Rattus norvegicus [2] and 72% in the assay with Rattus norvegicus [6].
In the case of `CC(C)c1ccnc(C(=O)Nc2nn[nH]n2)c1`, the inhibition in vivo at 1 mg/kg in the assay with Rattus norvegicus [5] was 36%. In addition, the inhibition in vivo at 3 mg/kg in the assay with Rattus norvegicus [2] is 34%.
In turn, `CNc1ccc(-c2cc(C)cc(C(=O)Nc3nn[nH]n3)n2)cc1` registered an inhibition in vivo at 3 mg/kg in the assay on Rattus norvegicus [2] of 89%.
On to `C(=C\c1cccc(-c2nn[nH]n2)n1)/c1ccccc1`, for which the inhibition entry in the assay on Rattus norvegicus [3] is “inactive”.
As for `O=C(Nc1nn[nH]n1)c1cccc(Br)n1`, in the assay with Rattus norvegicus [1], testing at 10 mg/kg gave an inhibition in vivo of 48%. In the assay with Rattus norvegicus [2], testing at 3 mg/kg gave an inhibition in vivo of 38%.
Compound `CCCc1cccc(C(=O)Nc2nn[nH]n2)n1` yielded an inhibition in vivo at 10 mg/kg in the assay with Rattus norvegicus [1] of 38%.
For the compound `O=C(Nc1nn[nH]n1)c1cc(Br)ccn1`, in the assay with Rattus norvegicus [5], at 1 mg/kg the inhibition in vivo was 9%. Also, in the assay with Rattus norvegicus [1], testing at 10 mg/kg gave an inhibition in vivo of 100%. For the same compound, in the assay with Rattus norvegicus [2], the inhibition in vivo at 3 mg/kg was determined as 34%.
In the assay with Rattus norvegicus [5], `O=C(Nc1nn[nH]n1)c1cc(Cl)ccn1` gave an inhibition in vivo at 1 mg/kg of 38%. In the assay on Rattus norvegicus [1], this compound yielded an inhibition in vivo at 10 mg/kg of 100%. In addition, the values for the inhibition in vivo at 3 mg/kg with Rattus norvegicus [2] and with Rattus norvegicus [6] were 72% and 71%, respectively.
In the assay on Rattus norvegicus [1], `O=C(Nc1nn[nH]n1)c1cc([N+](=O)[O-])ccn1` came in with an inhibition in vivo at 10 mg/kg of 38%.
On the same count and under the same terms, under `CCCCc1cccc(C(=O)Nc2nn[nH]n2)n1` stands 18%.
Take `O=C(Nc1nn[nH]n1)c1cccc(Cl)n1`: in the assay on Rattus norvegicus [1], the inhibition in vivo at 10 mg/kg is 13%. In the assay with Rattus norvegicus [2], this compound showed an inhibition in vivo at 3 mg/kg of 18%.
In the assay on Rattus norvegicus [5], `O=C(Nc1nn[nH]n1)c1ccccn1` came in with an inhibition in vivo at 1 mg/kg of 0%. In the assay on Rattus norvegicus [1], the inhibition in vivo at 10 mg/kg was determined as 35%. Moreover, testing at 3 mg/kg with Rattus norvegicus [2] gave an inhibition in vivo of 29%. In addition, testing at 30 mg/kg in the assay on Rattus norvegicus [4] gave an inhibition in vivo of 100%.
In the assay on Rattus norvegicus [4], `O=C(Nc1nn[nH]n1)c1ccncc1` showed an inhibition in vivo at 30 mg/kg of 57%.
`O=C(Nc1nn[nH]n1)c1cccc(CCc2ccccc2)n1` returned an inhibition in vivo at 10 mg/kg with Rattus norvegicus [1] of 45%.
On to `CCOC(=O)C(=O)Nc1cccc(/C=C/c2ccccc2)n1`, for which the inhibition result in the assay with Rattus norvegicus [3] is “inactive”.
Take `CSc1ccc(C(=O)Nc2nn[nH]n2)nc1`: the inhibition in vivo at 10 mg/kg with Rattus norvegicus [1] turned out to be 29%.
For `COc1ccnc(C(=O)Nc2nn[nH]n2)c1`, the inhibition in vivo at 10 mg/kg in the assay on Rattus norvegicus [1] worked out at 88%.
`O=C(Nc1nn[nH]n1)c1cccc(Oc2ccccc2)n1`: testing at 10 mg/kg in the assay with Rattus norvegicus [1] gave an inhibition in vivo of 0%.
Regarding `O=C(O)C(=O)Nc1cccc(/C=C/c2ccccc2)n1`, in the assay with Rattus norvegicus [3], the inhibition result is “inactive”.
Regarding `CCc1ccnc(C(=O)Nc2nn[nH]n2)c1`, the inhibition in vivo at 1 mg/kg in the assay on Rattus norvegicus [5] is 32%. Also, the inhibition in vivo at 3 mg/kg in the assay with Rattus norvegicus [2] turned out to be 29%; with Rattus norvegicus [6] it was 54%.
In the assay on Rattus norvegicus [1], `O=C(Nc1nn[nH]n1)c1ncccc1Cl` registered an inhibition in vivo at 10 mg/kg of 22%.
In turn, `COc1cccnc1C(=O)Nc1nn[nH]n1` returned an inhibition in vivo at 10 mg/kg in the assay on Rattus norvegicus [1] of 0%.
Still for that read-out and setting: under `Cc1cccnc1C(=O)Nc1nn[nH]n1` stands 69%.
On the same count and under the same terms, to `Cc1ccc(C(=O)Nc2nn[nH]n2)nc1C` belongs 42%.
In turn, `Cc1cccc(C(=O)Nc2nn[nH]n2)n1` gave an inhibition in vivo at 1 mg/kg in the assay with Rattus norvegicus [5] of 40%. For the same compound, the inhibition in vivo at 3 mg/kg in the assay on Rattus norvegicus [2] was found to be 46%; with Rattus norvegicus [6], 73%.
Compound `Cc1ccc(C(=O)Nc2nn[nH]n2)nc1` showed an inhibition in vivo at 10 mg/kg with Rattus norvegicus [1] of 42%.
Same read-out and setting: under `Cc1cc([N+](=O)[O-])cc(C(=O)Nc2nn[nH]n2)n1` stands 6%.
As to `CCCCOc1cccc(C(=O)Nc2nn[nH]n2)n1`, in the assay on Rattus norvegicus [1], the inhibition in vivo at 10 mg/kg turned out to be 8%. Besides, in the assay on Rattus norvegicus [2], 3 mg/kg produced 18% inhibition in vivo.
As to `Cc1cc(Cl)cc(C(=O)Nc2nn[nH]n2)n1`, in the assay with Rattus norvegicus [5], testing at 1 mg/kg gave an inhibition in vivo of 66%. The compound also returned an inhibition in vivo at 10 mg/kg with Rattus norvegicus [1] of 100%. Besides, the inhibition in vivo at 3 mg/kg with Rattus norvegicus [6] came to 85%.
